Measurements as given in ChEMBL document CHEMBL3297709, “High affinity ligands and potent antagonists for the α1D-adrenergic receptor. Novel 3,8-disubstituted [1]benzothieno[3,2-d]pyrimidine derivatives” (Eur J Med Chem, 2014).

Key:
[1] = biological target: T1, Alpha-1A adrenergic receptor (Homo sapiens, UniProt P35348); assay: Displacement of [125I]BE2254 from human alpha1a receptor expressed in HEK293 cells; assay type: cell-based
T1 sequence (P35348 whole entry): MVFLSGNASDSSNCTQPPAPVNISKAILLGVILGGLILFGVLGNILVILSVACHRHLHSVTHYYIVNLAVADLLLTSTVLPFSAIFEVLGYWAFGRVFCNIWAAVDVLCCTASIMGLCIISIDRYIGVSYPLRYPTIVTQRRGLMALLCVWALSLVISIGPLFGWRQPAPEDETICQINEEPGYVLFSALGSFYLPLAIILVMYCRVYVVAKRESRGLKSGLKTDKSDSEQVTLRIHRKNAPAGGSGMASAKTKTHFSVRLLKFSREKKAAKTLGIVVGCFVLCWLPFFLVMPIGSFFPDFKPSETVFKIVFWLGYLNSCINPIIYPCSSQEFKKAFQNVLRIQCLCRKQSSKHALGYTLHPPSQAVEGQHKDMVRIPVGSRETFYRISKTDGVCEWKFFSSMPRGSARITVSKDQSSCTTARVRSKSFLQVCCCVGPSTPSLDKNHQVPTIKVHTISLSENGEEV
Summary of the method: (§1)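 Membranes from HEK293 cells stably transfected with human α1A, α1B or α1D receptor cDNA, selected under 400 µg/mL geneticin. Competition against 50 pM [125I]BE2254; nonspecific binding defined with 10 µM phentolamine. Curves fitted by nonlinear regression. Mean ± SE of three experiments run in duplicate.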

[2] = biological target: T2, Alpha-1D adrenergic receptor (Homo sapiens, UniProt P25100); assay: Displacement of [125I]BE2254 from human alpha1d receptor expressed in HEK293 cells; assay type: cell-based; summary of the method: as §1
T2 sequence (P25100 whole entry): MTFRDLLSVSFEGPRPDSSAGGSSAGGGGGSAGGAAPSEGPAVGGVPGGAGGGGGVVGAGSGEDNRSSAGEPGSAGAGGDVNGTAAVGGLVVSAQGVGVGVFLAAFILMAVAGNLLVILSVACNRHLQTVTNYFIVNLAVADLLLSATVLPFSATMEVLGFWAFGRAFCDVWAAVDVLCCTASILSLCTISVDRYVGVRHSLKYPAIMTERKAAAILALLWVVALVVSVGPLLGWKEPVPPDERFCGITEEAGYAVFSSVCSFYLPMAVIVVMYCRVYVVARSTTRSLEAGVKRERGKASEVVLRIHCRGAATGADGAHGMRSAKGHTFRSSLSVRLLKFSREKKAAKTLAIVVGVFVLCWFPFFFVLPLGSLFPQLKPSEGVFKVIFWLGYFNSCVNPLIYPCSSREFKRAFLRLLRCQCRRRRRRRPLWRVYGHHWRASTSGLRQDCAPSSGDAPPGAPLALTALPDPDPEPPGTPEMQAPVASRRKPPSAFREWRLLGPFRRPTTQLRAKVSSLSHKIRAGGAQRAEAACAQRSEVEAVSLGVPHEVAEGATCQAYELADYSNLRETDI

[3] = biological target: T3, Alpha-1B adrenergic receptor (Homo sapiens, UniProt P35368); assay: Displacement of [125I]BE2254 from human alpha1b receptor expressed in HEK293 cells; assay type: cell-based; summary of the method: as §1
T3 sequence (P35368 whole entry): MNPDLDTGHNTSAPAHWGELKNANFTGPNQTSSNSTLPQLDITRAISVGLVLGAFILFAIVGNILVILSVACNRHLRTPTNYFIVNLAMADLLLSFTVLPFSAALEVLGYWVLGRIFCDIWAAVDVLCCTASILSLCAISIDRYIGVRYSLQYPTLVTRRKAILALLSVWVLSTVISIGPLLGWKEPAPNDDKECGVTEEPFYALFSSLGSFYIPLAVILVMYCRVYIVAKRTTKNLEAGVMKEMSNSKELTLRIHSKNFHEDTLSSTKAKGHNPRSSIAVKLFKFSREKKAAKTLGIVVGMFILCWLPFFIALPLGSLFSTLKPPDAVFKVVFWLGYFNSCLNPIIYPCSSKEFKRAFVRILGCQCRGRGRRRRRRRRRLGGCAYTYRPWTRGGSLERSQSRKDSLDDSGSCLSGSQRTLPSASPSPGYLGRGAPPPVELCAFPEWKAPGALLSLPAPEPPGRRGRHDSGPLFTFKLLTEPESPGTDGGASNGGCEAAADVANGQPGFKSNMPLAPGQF

[4] = biological target: T4, Alpha-1A adrenergic receptor (Rattus norvegicus) (UniProt P43140); assay: Antagonist activity at alpha1A adrenoceptor in Wistar rat vas deferens assessed as noradrenaline induced contractions
T4 sequence (whole entry): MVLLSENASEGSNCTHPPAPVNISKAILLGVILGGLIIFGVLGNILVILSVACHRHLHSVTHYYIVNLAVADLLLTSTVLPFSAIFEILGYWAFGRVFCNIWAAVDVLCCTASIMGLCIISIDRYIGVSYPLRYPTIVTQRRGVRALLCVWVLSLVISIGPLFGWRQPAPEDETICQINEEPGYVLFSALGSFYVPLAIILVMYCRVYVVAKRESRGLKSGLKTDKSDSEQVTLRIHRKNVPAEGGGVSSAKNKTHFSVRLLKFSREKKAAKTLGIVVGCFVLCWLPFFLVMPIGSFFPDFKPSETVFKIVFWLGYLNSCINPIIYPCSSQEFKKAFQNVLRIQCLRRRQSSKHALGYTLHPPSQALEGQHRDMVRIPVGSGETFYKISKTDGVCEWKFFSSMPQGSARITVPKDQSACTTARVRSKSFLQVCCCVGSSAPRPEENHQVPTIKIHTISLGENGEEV
Summary of the method: (§2)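 Male Wistar rat (275-300 g) prostatic vas deferens in 20 mL organ bath, physiological salt solution, 37 °C, 5% CO2:95% O2, pH 7.4. Primed twice with 10 µM (-)-NA, 45 min wash/equilibration, then cumulative (-)-NA curve recorded isotonically. Antagonist incubated 30–60 min before repeat curve. pKb = log(DR-1) - log[B] from ED50 ratio; mean ± SE of 4–5 experiments.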

[5] = biological target: T5, Alpha-1D adrenergic receptor (Rattus norvegicus) (UniProt P23944); assay: Antagonist activity at alpha1D adrenoceptor in Wistar rat thoracic aorta assessed as decrease in noradrenaline induced contractions at 0.1 uM; parameters: scale not given: the % may be the effect or the level left
T5 sequence (whole entry): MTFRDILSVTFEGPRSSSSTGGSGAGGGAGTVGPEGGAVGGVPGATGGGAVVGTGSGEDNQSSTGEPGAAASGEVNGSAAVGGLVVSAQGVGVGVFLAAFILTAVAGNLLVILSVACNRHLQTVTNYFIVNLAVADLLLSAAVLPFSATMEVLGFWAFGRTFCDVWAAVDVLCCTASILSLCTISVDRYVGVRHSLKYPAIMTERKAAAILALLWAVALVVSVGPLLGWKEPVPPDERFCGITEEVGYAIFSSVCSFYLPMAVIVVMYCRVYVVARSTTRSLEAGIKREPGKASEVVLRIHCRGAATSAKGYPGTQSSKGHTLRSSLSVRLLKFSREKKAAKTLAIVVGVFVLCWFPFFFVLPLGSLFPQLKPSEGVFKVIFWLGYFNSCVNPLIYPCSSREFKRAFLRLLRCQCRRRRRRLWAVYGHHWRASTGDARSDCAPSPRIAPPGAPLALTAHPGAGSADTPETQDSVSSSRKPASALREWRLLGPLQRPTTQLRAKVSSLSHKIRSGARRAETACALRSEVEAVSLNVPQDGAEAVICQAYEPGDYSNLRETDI
Summary of the method: (§3)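 Endothelium-denuded helicoidal thoracic aorta strips (15 x 3 mm) from male Wistar rats, Krebs solution, 1 g tension, ≥2 h equilibration. Cumulative (-)-NA curves recorded isometrically at 1 h intervals, third as control. Antagonist equilibrated 60 min before fourth curve. NA solutions held 0.05% Na2S2O4. pKb = log(DR-1) - log[B]; mean ± SE of 4–5 experiments.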

[6] = biological target: T6, Alpha-1B adrenergic receptor (Rattus norvegicus) (UniProt P15823); assay: Antagonist activity at alpha1B adrenoceptor in Wistar rat spleen assessed as decrease in phenylephrine induced contractions at 0.1 uM; parameters: scale not given: the % may be the effect or the level left
T6 sequence (whole entry): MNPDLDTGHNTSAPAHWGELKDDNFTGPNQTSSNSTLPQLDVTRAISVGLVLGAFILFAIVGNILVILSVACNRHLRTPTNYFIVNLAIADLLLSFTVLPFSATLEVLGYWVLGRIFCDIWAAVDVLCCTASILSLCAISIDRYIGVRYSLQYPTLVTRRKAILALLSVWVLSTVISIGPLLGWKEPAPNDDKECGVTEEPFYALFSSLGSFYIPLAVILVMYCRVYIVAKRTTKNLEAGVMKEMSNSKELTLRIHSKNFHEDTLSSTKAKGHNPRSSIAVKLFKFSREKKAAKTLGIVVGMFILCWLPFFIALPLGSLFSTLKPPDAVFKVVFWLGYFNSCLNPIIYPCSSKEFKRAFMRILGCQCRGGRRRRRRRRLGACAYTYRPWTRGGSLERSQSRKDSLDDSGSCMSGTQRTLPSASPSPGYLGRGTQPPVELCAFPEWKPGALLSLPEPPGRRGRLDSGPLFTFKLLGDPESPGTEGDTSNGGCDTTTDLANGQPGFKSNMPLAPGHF
Summary of the method: (§4)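 Wistar rat spleen strips under 1 g resting tension, equilibrated 2 h, with 4 µM (±)-propranolol to block β-adrenoceptors. Cumulative phenylephrine curves measured isometrically at 30 min intervals, first discarded, second as control. Antagonist incubated 30–60 min before repeat curve. pKb from ED50 dose ratio via pKb = log(DR-1) - log[B]; mean ± SE of 4–5 experiments.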

[7] = biological target: T5, Alpha-1D adrenergic receptor (Rattus norvegicus); assay: Antagonist activity at alpha1D adrenoceptor in Wistar rat thoracic aorta assessed as noradrenaline induced contractions; summary of the method: as §3
[8] = biological target: T6, Alpha-1B adrenergic receptor (Rattus norvegicus); assay: Antagonist activity at alpha1B adrenoceptor in Wistar rat spleen assessed as phenylephrine induced contractions; summary of the method: as §4
[9] = biological target: T4, Alpha-1A adrenergic receptor (Rattus norvegicus); assay: Antagonist activity at alpha1A adrenoceptor in Wistar rat vas deferans assessed as decrease in noradrenaline induced contractions at 0.1 uM; parameters: scale not given: the % may be the effect or the level left; summary of the method: as §2

| Compound | Ki [1] [nM] | Ki [2] [nM] | Ki [3] [nM] | pKb [4] | Activity [5] [%] | Activity [6] [%] | pKb [7] | pKb [8] | Activity [9] [%] |
| --- | --- | --- | --- | --- | --- | --- | --- | --- | --- |
| COc1ccccc1N1CCN(CCn2c(=O)[nH]c3c(sc4ccc(NC(=O)CCCCc5ccccc5)cc43)c2=O)CC1 | 5.25 | 1.17 | 36.3 | – | – | – | – | – | – |
| COc1ccccc1N1CCN(CCn2c(=O)[nH]c3c(sc4ccc(NC(=O)CCCN(C)Cc5ccccc5)cc43)c2=O)CC1 | 6.92 | 4.07 | 7.41 | – | – | – | – | – | – |
| COc1ccccc1N1CCN(CCn2c(=O)[nH]c3c(sc4ccc(NC(=O)CCC(=O)NCc5ccccc5)cc43)c2=O)CC1 | 1.1 | 0.372 | 2.69 | – | – | – | – | – | – |
| COc1ccccc1N1CCN(CCn2c(=O)[nH]c3c(sc4ccc(NC(=O)CCCC(=O)NCc5ccccc5)cc43)c2=O)CC1 | 0.324 | 0.141 | 0.832 | 7.7 | 100 | 100 | 8.64 | 7.94 | 100 |
| COc1ccccc1N1CCN(CCn2c(C)nc3c(sc4ccc(NC(=O)CCCC(=O)NCc5ccccc5)cc43)c2=O)CC1 | 3.55 | 5.5 | 19.1 | – | – | – | – | – | – |
| COc1ccccc1N1CCN(CCn2c(=O)[nH]c3c(sc4ccc(NC(=O)CCCN(C)C)cc43)c2=O)CC1 | 1.7 | 1.66 | 1.66 | – | – | – | – | – | – |
| COc1ccccc1N1CCN(CCn2c(C)nc3c(sc4ccc(NC(=O)CCCNC(=O)Cc5ccccc5)cc43)c2=O)CC1 | 1 | 2.29 | 7.59 | – | – | – | – | – | – |
| COc1ccccc1N1CCN(CCn2c(=O)[nH]c3c(sc4ccccc43)c2=O)CC1 | – | – | – | 8.61 | – | – | 8.89 | 8.44 | – |
| COc1ccccc1N1CCN(CCn2c(C)nc3c(sc4ccc(NC(=O)CCCC(=O)NCCc5ccccc5)cc43)c2=O)CC1 | 0.912 | 0.759 | 6.46 | – | – | – | – | – | – |
| COc1ccccc1N1CCN(CCn2c(=O)[nH]c3c(sc4ccc(NC(=O)CCCc5ccccc5)cc43)c2=O)CC1 | 7.08 | 3.24 | 33.9 | – | – | – | – | – | – |

Second part, the compound after the results:

| Ki [1] [nM] | Ki [2] [nM] | Ki [3] [nM] | pKb [4] | Activity [5] [%] | Activity [6] [%] | pKb [7] | pKb [8] | Activity [9] [%] | Compound |
| --- | --- | --- | --- | --- | --- | --- | --- | --- | --- |
| 1.62 | 1 | 6.46 | – | – | – | – | – | – | COc1ccccc1N1CCN(CCn2c(=O)[nH]c3c(sc4ccc(NC(=O)CCCC(=O)NCCc5ccccc5)cc43)c2=O)CC1 |
| 1.1 | 0.575 | 10 | – | – | – | – | – | – | COc1ccccc1N1CCN(CCn2c(=O)[nH]c3c(sc4ccc(NC(=O)c5ccccc5)cc43)c2=O)CC1 |
| 3.39 | 3.31 | 30.2 | – | – | – | – | – | – | COc1ccccc1N1CCN(CCn2c(C)nc3c(sc4ccc(NC(=O)Cc5ccccc5)cc43)c2=O)CC1 |
| 3.89 | 5.01 | 38.9 | – | – | – | – | – | – | COc1ccccc1N1CCN(CCn2c(C)nc3c(sc4ccc(NC(=O)c5ccccc5)cc43)c2=O)CC1 |
| 1.48 | 0.912 | 28.2 | – | – | – | – | – | – | COc1ccccc1N1CCN(CCn2c(=O)[nH]c3c(sc4ccc(NC(=O)Cc5ccccc5)cc43)c2=O)CC1 |
| 0.933 | 0.0562 | 1.91 | 7.82 | 100 | 100 | 9.15 | 7.77 | 90 | COc1ccccc1N1CCN(CCn2c(=O)[nH]c3c(sc4ccc(NC(=O)CCCC(=O)N(C)Cc5ccccc5)cc43)c2=O)CC1 |
